Results reported in ChEMBL document CHEMBL2331191, “Design and synthesis of novel 1,2,3-triazole-dithiocarbamate hybrids as potential anticancer agents” (Eur J Med Chem, 2013).

Legend:
MGC-803 [1] = assay: Induction of apoptosis in human MGC803 cells assessed as late apoptotic cells at 0.5 umol/L after 12 hrs by annexin-V-FITC/propidium iodide staining-based flow cytometric analysis (reference value: 5.5%); type: functional
Summary of the method: (§1)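 MGC-803 cells were plated at 5.0×10^4 cells/mL, held 12 h at 37 °C, then given complete medium (blank) or compound at 0, 0.25, 0.5 or 1.0 µmol/L for 12 h. Quadrants: live (annexin−/PI−), early apoptotic (annexin+/PI−), late apoptotic (annexin+/PI+), damaged (annexin−/PI+).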

MGC-803 [2] = assay: Induction of apoptosis in human MGC803 cells assessed as damaged cells at 0.25 umol/L after 12 hrs by annexin-V-FITC/propidium iodide staining-based flow cytometric analysis (reference value: 1.9%); type: functional; summary of the method: as §1
[3] = Cytotoxicity against human EC109 cells assessed as growth inhibition after 72 hrs by MTT assay; type: functional, cell-based; details: ECa-109, 72 h
Summary of the method: (§2)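 Exponentially growing cells were seeded at 5×10^3 per well and held 24 h at 37 °C. Medium was then replaced with fresh medium containing a range of concentrations, and cells were exposed for 72 h. MTT (5 mg/mL) was added for 4 h at 37 °C, formazan was dissolved in DMSO and A570 was read. Triplicate wells per concentration, three experiments. IC50 was taken from dose–response curves of inhibition ratio.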

MGC-803 [4] = assay: Induction of apoptosis in human MGC803 cells assessed as live cells at 0.5 umol/L after 12 hrs by annexin-V-FITC/propidium iodide staining-based flow cytometric analysis (reference value: 88.9%); type: functional; summary of the method: as §1
MGC-803 [5] = assay: Induction of apoptosis in human MGC803 cells assessed as late apoptotic cells at 1 umol/L after 12 hrs by annexin-V-FITC/propidium iodide staining-based flow cytometric analysis (reference value: 5.5%); type: functional; summary of the method: as §1
MCF7 = assay: Cytotoxicity against human MCF7 cells assessed as growth inhibition after 72 hrs by MTT assay; type: functional, cell-based; details: MCF7, 72 h; summary of the method: as §2
MGC-803 [6] = assay: Cell cycle arrest in human MGC803 cells assessed as accumulation at G2/M phase at 0.25 umol/L after 12 hrs by propidium iodide staining-based flow cytometric analysis (reference value: 17.59%); type: functional
MGC-803 [7] = assay: Induction of apoptosis in human MGC803 cells assessed as early apoptotic cells at 1 umol/L after 12 hrs by annexin-V-FITC/propidium iodide staining-based flow cytometric analysis (reference value: 3.7%); type: functional; summary of the method: as §1
MGC-803 [8] = assay: Induction of apoptosis in human MGC803 cells assessed as early apoptotic cells at 0.5 umol/L after 12 hrs by annexin-V-FITC/propidium iodide staining-based flow cytometric analysis (reference value: 3.7%); type: functional; summary of the method: as §1
MGC-803 [9] = assay: Induction of apoptosis in human MGC803 cells assessed as damaged cells at 1 umol/L after 12 hrs by annexin-V-FITC/propidium iodide staining-based flow cytometric analysis (reference value: 1.9%); type: functional; summary of the method: as §1
MGC-803 [10] = assay: Induction of apoptosis in human MGC803 cells assessed as live cells at 0.25 umol/L after 12 hrs by annexin-V-FITC/propidium iodide staining-based flow cytometric analysis (reference value: 88.9%); type: functional; summary of the method: as §1
MGC-803 [11] = assay: Cell cycle arrest in human MGC803 cells assessed as accumulation at G0/G1 phase at 0.25 umol/L after 24 hrs by propidium iodide staining-based flow cytometric analysis (reference value: 43.68%); type: functional
MGC-803 [12] = assay: Cytotoxicity against human MGC803 cells assessed as growth inhibition after 72 hrs by MTT assay; type: functional, cell-based; details: MGC-803, 72 h; summary of the method: as §2
MGC-803 [13] = assay: Cell cycle arrest in human MGC803 cells assessed as accumulation at G0/G1 phase at 1 umol/L after 12 hrs by propidium iodide staining-based flow cytometric analysis (reference value: 39.17%); type: functional
MGC-803 [14] = assay: Cell cycle arrest in human MGC803 cells assessed as accumulation at G2/M phase at 1 umol/L after 12 hrs by propidium iodide staining-based flow cytometric analysis (reference value: 17.59%); type: functional
MGC-803 [15] = assay: Induction of apoptosis in human MGC803 cells after 12 hrs by annexin-V-FITC/propidium iodide staining-based flow cytometric analysis; type: functional, cell-based; summary of the method: as §1
MGC-803 [16] = assay: Cell cycle arrest in human MGC803 cells assessed as accumulation at S phase at 0.25 umol/L after 12 hrs by propidium iodide staining-based flow cytometric analysis (reference value: 41.43%); type: functional
MGC-803 [17] = assay: Ratio of 5-fluorouracil IC50 to compound IC50 for growth inhibition of human MGC803 cells; type: functional
Summary of the method: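 The IC50 ratio uses MGC-803 values from the 72 h MTT assay: cells seeded at 5×10^3 per well, compound exposure 72 h, MTT 4 h at 37 °C, A570 read after DMSO solubilization. Triplicate wells, three experiments. IC50 values were taken from dose–response curves, with 5-fluorouracil as the reference.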

MGC-803 [18] = assay: Cell cycle arrest in human MGC803 cells assessed as accumulation at G2/M phase at 0.25 to 1 umol/L by propidium iodide staining-based flow cytometric analysis; type: functional; details: TDE = time-dependent effect
MGC-803 [19] = assay: Cell cycle arrest in human MGC803 cells assessed as accumulation at G2/M phase at 0.5 umol/L after 12 hrs by propidium iodide staining-based flow cytometric analysis (reference value: 17.59%); type: functional
MGC-803 [20] = assay: Cell cycle arrest in human MGC803 cells assessed as accumulation at S phase at 0.25 umol/L after 24 hrs by propidium iodide staining-based flow cytometric analysis (reference value: 39.56%); type: functional
MGC-803 [21] = assay: Cell cycle arrest in human MGC803 cells assessed as accumulation at G0/G1 phase at 0.25 umol/L after 12 hrs by propidium iodide staining-based flow cytometric analysis (reference value: 39.17%); type: functional
MGC-803 [22] = assay: Induction of apoptosis in human MGC803 cells assessed as early apoptotic cells at 0.25 umol/L after 12 hrs by annexin-V-FITC/propidium iodide staining-based flow cytometric analysis (reference value: 3.7%); type: functional; summary of the method: as §1
MGC-803 [23] = assay: Cell cycle arrest in human MGC803 cells assessed as accumulation at G0/G1 phase at 0.5 umol/L after 12 hrs by propidium iodide staining-based flow cytometric analysis (reference value: 39.17%); type: functional
MGC-803 [24] = assay: Induction of apoptosis in human MGC803 cells assessed as damaged cells at 0.5 umol/L after 12 hrs by annexin-V-FITC/propidium iodide staining-based flow cytometric analysis (reference value: 1.9%); type: functional; summary of the method: as §1
MGC-803 [25] = assay: Cell cycle arrest in human MGC803 cells assessed as accumulation at S phase at 1 umol/L after 12 hrs by propidium iodide staining-based flow cytometric analysis (reference value: 41.43%); type: functional
MGC-803 [26] = assay: Cell cycle arrest in human MGC803 cells assessed as accumulation at G2/M phase at 0.25 umol/L after 24 hrs by propidium iodide staining-based flow cytometric analysis (reference value: 15.12%); type: functional
MGC-803 [27] = assay: Cell cycle arrest in human MGC803 cells assessed as accumulation at S phase at 0.5 umol/L after 24 hrs by propidium iodide staining-based flow cytometric analysis (reference value: 39.56%); type: functional
PC-3 = assay: Cytotoxicity against human PC3 cells assessed as growth inhibition after 72 hrs by MTT assay; type: functional, cell-based; details: PC-3, 72 h; summary of the method: as §2
MGC-803 [28] = assay: Cell cycle arrest in human MGC803 cells assessed as accumulation at G2/M phase at 1 umol/L after 24 hrs by propidium iodide staining-based flow cytometric analysis (reference value: 15.12%); type: functional
MGC-803 [29] = assay: Induction of apoptosis in human MGC803 cells assessed as live cells at 1 umol/L after 12 hrs by annexin-V-FITC/propidium iodide staining-based flow cytometric analysis (reference value: 88.9%); type: functional; summary of the method: as §1
MGC-803 [30] = assay: Cell cycle arrest in human MGC803 cells assessed as accumulation at G2/M phase at 0.5 umol/L after 24 hrs by propidium iodide staining-based flow cytometric analysis (reference value: 15.12%); type: functional
MGC-803 [31] = assay: Cell cycle arrest in human MGC803 cells assessed as accumulation at G0/G1 phase at 0.5 umol/L after 24 hrs by propidium iodide staining-based flow cytometric analysis (reference value: 43.68%); type: functional
MGC-803 [32] = assay: Induction of apoptosis in human MGC803 cells assessed as late apoptotic cells at 0.25 umol/L after 12 hrs by annexin-V-FITC/propidium iodide staining-based flow cytometric analysis (reference value: 5.5%); type: functional; summary of the method: as §1
MGC-803 [33] = assay: Cell cycle arrest in human MGC803 cells assessed as accumulation at G2/M phase after 12 to 24 hrs by propidium iodide staining-based flow cytometric analysis; type: functional
MGC-803 [34] = assay: Cell cycle arrest in human MGC803 cells assessed as accumulation at S phase at 1 umol/L after 24 hrs by propidium iodide staining-based flow cytometric analysis (reference value: 39.56%); type: functional
MGC-803 [35] = assay: Cell cycle arrest in human MGC803 cells assessed as accumulation at G0/G1 phase at 1 umol/L after 24 hrs by propidium iodide staining-based flow cytometric analysis (reference value: 43.68%); type: functional
MGC-803 [36] = assay: Cell cycle arrest in human MGC803 cells assessed as accumulation at S phase at 0.5 umol/L after 12 hrs by propidium iodide staining-based flow cytometric analysis (reference value: 41.43%); type: functional

In the case of `CC(C)(C)OC(=O)N1CCN(C(=S)SCc2cn(Cc3ccccc3Cl)nn2)CC1`, the Activity (MGC-803 [1]) is reported as 8.4%, the Activity (MGC-803 [2]) is reported as 1.9% and the IC50 [3] is reported as 11.9 µM. It also gave an Activity (MGC-803 [4]) of 74.1%, an Activity (MGC-803 [5]) of 8.1% and an IC50 (MCF7) of 6.09 µM. For the same molecule, the Activity (MGC-803 [6]) was 22.2%, the Activity (MGC-803 [7]) was 35.1% and the Activity (MGC-803 [8]) was 14.6%. It also gave an Activity (MGC-803 [9]) of 2.3%, an Activity (MGC-803 [10]) of 84.8% and an Activity (MGC-803 [11]) of 27.21%. For the same molecule, the IC50 (MGC-803 [12]) was 0.49 µM, the Activity (MGC-803 [13]) was 11.95% and the Activity (MGC-803 [14]) was 64.1%. For the same molecule, the Activity (MGC-803 [15]) was “Dose-dependent effect”, the Activity (MGC-803 [16]) was 39.06% and the “Ratio IC50” value (MGC-803 [17]) was 14. For the same molecule, the Activity (MGC-803 [18]) was “tde”, the Activity (MGC-803 [19]) was 34.29% and the Activity (MGC-803 [20]) was 34.35%. The Activity (MGC-803 [21]) was 38.7%, the Activity (MGC-803 [22]) was 7.7% and the Activity (MGC-803 [23]) was 30.04%. It also gave an Activity (MGC-803 [24]) of 2.9%, an Activity (MGC-803 [25]) of 30.36% and an Activity (MGC-803 [26]) of 38.75%. The Activity (MGC-803 [27]) was 14.81%, the IC50 (PC-3) was 12.5 µM and the Activity (MGC-803 [28]) was 80.05%. It also gave an Activity (MGC-803 [29]) of 54.6%, an Activity (MGC-803 [30]) of 68.1% and an Activity (MGC-803 [31]) of 9.13%. For the same molecule, the Activity (MGC-803 [32]) was 5.5%, the Activity (MGC-803 [33]) was “Dose-dependent effect” and the Activity (MGC-803 [34]) was 10.67%. The Activity (MGC-803 [35]) was 1.62% and the Activity (MGC-803 [36]) was 36.01%.
